Measurements reported in publication PMC10754386 (Acta physiologica (Oxford, England), 2022).

Key:
[1] = test system: IR, IRS-1, mTOR, AKT; assay: Immunoblotting of phosphorylation signals in primary hepatocytes; assay type: cell-based, mouse; settings: cultured hepatocytes; immunoblot; n = 3; Figure 6A–D
[2] = test system: GSK-3β; assay: Immunoblotting of GSK-3β in liver; assay type: in vivo, mouse; settings: liver of fasted NCD-WT and DIO-WT mice; immunoblot; n = 4; Figure 9A,B
[3] = test system: mice; assay: Plasma counterregulatory hormones; assay type: in vivo, mouse; settings: NCD-WT mice; acute insulin for 30 minutes; n = 7; Figure 2B,C
[4] = test system: PI3-kinase; assay: PI-3-kinase activity in anti-p85 immunoprecipitates of hepatocytes; assay type: cell-based, mouse; settings: CST 100 nM for 1 hour, insulin 10 nM for 10 minutes, Figure 6E
Outline: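 Mouse hepatocytes were left untreated or exposed to CST (100 nM, 1 hr) or insulin (10 nM, 10 min), then lysed. Anti-p85 immunoprecipitates were washed and assayed with phosphatidylinositol substrate and γ-32P-ATP. Labelled lipids were extracted, mixed with reference lipids and separated by TLC (CHCl3–MeOH–H2O–NH4OH (25%), 45:35:8.5:1.5). PI3P was detected by autoradiography.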

[5] = test system: NCD-WT mice; assay: Liver glycogen content in NCD-WT mice; assay type: in vivo, mouse
[6] = test system: CST-KO mice; assay: Liver glycogen content in NCD-CST-KO mice; assay type: in vivo, mouse; settings: fed state, insulin 30 min, Figure 4B

Substance: insulin
- effect on tyrosine phosphorylation of IR and IRS-1 [1]: stimulated tyrosine phosphorylation
- effect on GSK-3β Ser9 phosphorylation [2]: increased GSK-3β Ser9 phosphorylation
- effect on plasma noradrenaline and adrenaline levels [3]: raised plasma noradrenaline and adrenaline levels only in the fasted state
- effect on PI3-kinase activity (PI3P formation) [4]: stimulated PI3-kinase activity
- effect on liver glycogen level ([5]; fasted NCD-WT mice, insulin 30 minutes, CST 2 μg/g body weight acute (1 hour) and chronic (10–15 days), Figure 1A,C,D): restored glycogen level
- fold increase in hepatic glycogen content ([5]; fasted lean mice, CST or insulin alone): > fivefold
- effect on hepatic glycogen content [6]: failed to increase
